# pIC50, pKd: −log10 of the molar value.
# Columns and labels:
# [1] = Half life in CD-1 mouse liver microsomes at 1 uM after 3 to 60 mins by LC-MS/MS analysis; type: ADME
# [2] = Growth inhibition of Hoxa9/Meis1 transformed mouse bone marrow cells after 7 days by MTT assay; type: functional; details: Bone marrow cell, 168 h
# [3] = Growth inhibition of MLL-AF9 transformed mouse bone marrow cells after 7 days by MTT assay; type: functional; details: Bone marrow cell, 168 h
# Bone marrow cell = test: Selectivity index, ratio of GI50 for Hoxa9/Meis1 transformed mouse bone marrow cells to GI50 for MLL-AF9 transformed mouse bone marrow cells; type: functional
# [4] = biological target: Menin/Histone-lysine N-methyltransferase MLL (Homo sapiens, UniProt O00255); test: Inhibition of menin-MLL interaction (unknown origin) after 1 hr by fluorescence polarization assay; type: protein assay
# Chain of Menin/Histone-lysine N-methyltransferase MLL (Q03164 1-2718 partner limits assumed, one chain of several): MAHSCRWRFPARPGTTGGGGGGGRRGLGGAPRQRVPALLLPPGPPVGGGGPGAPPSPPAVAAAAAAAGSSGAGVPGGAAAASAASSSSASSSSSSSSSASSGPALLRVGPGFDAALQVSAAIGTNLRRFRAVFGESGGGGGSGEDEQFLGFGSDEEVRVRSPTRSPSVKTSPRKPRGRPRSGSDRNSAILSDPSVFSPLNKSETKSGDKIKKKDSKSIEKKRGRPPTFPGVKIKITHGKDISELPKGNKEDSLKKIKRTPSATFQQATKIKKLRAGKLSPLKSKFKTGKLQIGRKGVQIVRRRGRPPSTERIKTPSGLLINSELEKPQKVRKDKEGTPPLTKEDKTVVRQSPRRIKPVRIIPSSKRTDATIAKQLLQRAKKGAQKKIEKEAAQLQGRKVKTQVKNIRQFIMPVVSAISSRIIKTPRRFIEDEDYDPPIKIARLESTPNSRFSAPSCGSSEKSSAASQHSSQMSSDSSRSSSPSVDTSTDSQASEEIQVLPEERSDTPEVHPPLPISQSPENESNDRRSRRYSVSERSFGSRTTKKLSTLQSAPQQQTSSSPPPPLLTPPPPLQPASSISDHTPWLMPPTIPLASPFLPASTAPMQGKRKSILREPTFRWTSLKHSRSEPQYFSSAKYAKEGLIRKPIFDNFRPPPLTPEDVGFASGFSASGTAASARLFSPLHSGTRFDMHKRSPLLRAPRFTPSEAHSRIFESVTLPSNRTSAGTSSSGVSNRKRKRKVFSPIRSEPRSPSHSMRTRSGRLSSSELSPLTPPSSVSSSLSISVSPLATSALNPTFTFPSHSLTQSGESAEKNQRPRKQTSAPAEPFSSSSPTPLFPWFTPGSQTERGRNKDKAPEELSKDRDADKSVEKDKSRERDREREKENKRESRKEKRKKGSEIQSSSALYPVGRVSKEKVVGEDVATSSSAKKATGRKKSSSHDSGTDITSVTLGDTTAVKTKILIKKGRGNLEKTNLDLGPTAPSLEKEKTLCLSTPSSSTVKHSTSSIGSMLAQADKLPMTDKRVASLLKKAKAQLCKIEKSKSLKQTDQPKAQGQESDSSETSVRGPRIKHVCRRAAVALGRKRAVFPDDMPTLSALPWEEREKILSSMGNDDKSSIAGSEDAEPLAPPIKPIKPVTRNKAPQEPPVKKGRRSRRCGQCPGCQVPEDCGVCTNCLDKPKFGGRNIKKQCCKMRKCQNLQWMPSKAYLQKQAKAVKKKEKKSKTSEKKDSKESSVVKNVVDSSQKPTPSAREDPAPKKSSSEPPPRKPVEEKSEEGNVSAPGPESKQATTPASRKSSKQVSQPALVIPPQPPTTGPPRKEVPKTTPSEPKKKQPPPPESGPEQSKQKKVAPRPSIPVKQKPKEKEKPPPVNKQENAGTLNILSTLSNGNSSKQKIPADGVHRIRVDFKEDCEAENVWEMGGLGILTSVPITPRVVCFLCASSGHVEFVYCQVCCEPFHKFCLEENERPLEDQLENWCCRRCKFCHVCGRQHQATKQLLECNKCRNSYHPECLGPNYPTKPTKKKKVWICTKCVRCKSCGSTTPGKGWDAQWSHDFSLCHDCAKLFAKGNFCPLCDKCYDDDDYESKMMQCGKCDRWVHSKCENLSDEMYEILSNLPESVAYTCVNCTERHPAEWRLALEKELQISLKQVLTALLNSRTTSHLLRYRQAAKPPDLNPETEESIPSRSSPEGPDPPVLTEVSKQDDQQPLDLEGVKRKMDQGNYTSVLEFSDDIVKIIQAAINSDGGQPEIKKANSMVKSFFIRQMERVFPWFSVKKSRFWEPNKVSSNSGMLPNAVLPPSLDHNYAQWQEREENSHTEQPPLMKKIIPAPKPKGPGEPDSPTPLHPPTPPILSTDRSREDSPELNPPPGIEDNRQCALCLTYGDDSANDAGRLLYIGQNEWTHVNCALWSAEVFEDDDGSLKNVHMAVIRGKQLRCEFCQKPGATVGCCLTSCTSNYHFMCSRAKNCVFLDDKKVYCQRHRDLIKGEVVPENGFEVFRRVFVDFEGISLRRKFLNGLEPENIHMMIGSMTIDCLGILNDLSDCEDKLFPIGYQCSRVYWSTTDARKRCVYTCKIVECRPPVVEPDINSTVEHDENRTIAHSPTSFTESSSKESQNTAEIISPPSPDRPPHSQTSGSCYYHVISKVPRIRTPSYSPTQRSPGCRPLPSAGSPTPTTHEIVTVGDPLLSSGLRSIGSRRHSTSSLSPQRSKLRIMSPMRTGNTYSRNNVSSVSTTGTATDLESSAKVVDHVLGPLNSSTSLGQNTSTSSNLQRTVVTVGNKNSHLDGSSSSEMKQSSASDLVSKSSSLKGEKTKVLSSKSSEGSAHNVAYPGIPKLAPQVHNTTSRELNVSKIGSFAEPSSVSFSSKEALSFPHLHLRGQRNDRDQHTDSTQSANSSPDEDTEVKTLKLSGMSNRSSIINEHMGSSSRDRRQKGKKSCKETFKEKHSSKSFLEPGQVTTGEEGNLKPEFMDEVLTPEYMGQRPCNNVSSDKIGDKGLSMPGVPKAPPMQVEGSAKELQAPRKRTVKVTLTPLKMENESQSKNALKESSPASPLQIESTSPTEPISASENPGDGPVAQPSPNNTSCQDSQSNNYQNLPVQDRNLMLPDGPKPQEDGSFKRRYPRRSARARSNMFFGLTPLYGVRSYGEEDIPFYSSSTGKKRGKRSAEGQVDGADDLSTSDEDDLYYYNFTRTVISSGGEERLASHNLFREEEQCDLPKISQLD
# Chain of Menin/Histone-lysine N-methyltransferase MLL (Q03164 2719-3969 partner limits assumed, one chain of several): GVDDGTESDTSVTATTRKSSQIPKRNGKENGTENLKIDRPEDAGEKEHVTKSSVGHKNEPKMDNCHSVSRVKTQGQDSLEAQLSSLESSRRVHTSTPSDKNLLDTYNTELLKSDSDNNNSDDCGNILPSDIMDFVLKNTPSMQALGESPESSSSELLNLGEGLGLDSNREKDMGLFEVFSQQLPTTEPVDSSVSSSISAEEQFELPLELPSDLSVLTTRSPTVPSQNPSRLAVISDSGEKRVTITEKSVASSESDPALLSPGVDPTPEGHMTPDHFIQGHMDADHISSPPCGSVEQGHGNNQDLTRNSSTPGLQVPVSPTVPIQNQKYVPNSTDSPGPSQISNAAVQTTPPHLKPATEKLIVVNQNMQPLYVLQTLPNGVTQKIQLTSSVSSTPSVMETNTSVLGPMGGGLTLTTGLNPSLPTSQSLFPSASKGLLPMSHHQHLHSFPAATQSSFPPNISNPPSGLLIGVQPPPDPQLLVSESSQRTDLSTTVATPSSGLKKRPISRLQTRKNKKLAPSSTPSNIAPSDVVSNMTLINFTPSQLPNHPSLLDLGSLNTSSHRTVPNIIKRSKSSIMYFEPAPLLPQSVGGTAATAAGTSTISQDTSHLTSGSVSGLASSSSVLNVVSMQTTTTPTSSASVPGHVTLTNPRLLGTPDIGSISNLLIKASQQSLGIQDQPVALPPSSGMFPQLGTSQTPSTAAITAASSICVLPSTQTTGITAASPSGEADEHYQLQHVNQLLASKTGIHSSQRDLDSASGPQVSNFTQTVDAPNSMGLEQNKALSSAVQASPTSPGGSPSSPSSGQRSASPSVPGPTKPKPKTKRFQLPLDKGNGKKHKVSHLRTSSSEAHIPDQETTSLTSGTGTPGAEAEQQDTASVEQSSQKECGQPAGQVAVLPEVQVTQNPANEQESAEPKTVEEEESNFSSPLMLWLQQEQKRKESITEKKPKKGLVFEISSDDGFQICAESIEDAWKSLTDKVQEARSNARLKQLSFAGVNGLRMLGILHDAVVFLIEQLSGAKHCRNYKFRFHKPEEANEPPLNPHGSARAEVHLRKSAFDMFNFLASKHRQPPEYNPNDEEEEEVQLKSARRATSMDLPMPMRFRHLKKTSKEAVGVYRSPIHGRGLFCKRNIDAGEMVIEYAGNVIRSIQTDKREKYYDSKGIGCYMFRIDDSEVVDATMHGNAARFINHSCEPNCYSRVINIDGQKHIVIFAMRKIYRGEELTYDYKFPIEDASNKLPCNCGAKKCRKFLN
# Mus musculus [5] = test: Tmax in C57BL/6 mouse plasma at 30 mg/kg, po after 24 hrs by LC-MS/MS analysis; type: ADME, organism-based; details: in vivo
# Summary of the method: (§1)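 Female C57BL/6 mice dosed iv at 15 mg/kg or orally at 30 mg/kg in 25% DMSO/25% PEG-400/50% PBS (v/v). Serial 50 μL blood samples collected over 24 h (8 h in one experiment), spun to plasma; concentrations by validated LC-MS/MS in positive-ion MRM mode; parameters from noncompartmental analysis.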
# [6] = Clearance in C57BL/6 mouse at 15 mg/kg, iv after 24 hrs by LC-MS/MS analysis; type: ADME, organism-based; details: in vivo; summary of the method: as §1
# Mus musculus [7] = test: Volume of distribution at steady state in C57BL/6 mouse at 15 mg/kg, iv after 24 hrs by LC-MS/MS analysis; type: ADME, organism-based; details: in vivo; summary of the method: as §1
# Mus musculus [8] = test: Cmax in C57BL/6 mouse plasma at 30 mg/kg, po after 24 hrs by LC-MS/MS analysis; type: ADME, organism-based; set-up: dose 30 mg/kg, route oral; details: in vivo; summary of the method: as §1
# Mus musculus [9] = test: Half life in C57BL/6 mouse at 30 mg/kg, po after 24 hrs by LC-MS/MS analysis; type: ADME, organism-based; details: in vivo; summary of the method: as §1
# Mus musculus [10] = test: AUC in C57BL/6 mouse at 30 mg/kg, po after 24 hrs by LC-MS/MS analysis; type: ADME, organism-based; set-up: time < 24 hr, dose 30 mg/kg, route oral; details: in vivo; summary of the method: as §1
# Mus musculus [11] = test: AUC in C57BL/6 mouse at 15 mg/kg, iv after 24 hrs by LC-MS/MS analysis; type: ADME, organism-based; set-up: dose 15 mg/kg, time < 24 hr, route intravenous; details: in vivo; summary of the method: as §1
# Mus musculus [12] = test: Oral bioavailability in C57BL/6 mouse at 30 mg/kg after 24 hrs by LC-MS/MS analysis; type: ADME, organism-based; details: in vivo; summary of the method: as §1
# Mus musculus [13] = test: Half life in C57BL/6 mouse at 15 mg/kg, iv after 24 hrs by LC-MS/MS analysis; type: ADME, organism-based; details: in vivo; summary of the method: as §1
# Menin = biological target: T1, Menin (Homo sapiens, UniProt O00255); test: Binding affinity to menin (unknown origin)
# T1 sequence (O00255 whole entry): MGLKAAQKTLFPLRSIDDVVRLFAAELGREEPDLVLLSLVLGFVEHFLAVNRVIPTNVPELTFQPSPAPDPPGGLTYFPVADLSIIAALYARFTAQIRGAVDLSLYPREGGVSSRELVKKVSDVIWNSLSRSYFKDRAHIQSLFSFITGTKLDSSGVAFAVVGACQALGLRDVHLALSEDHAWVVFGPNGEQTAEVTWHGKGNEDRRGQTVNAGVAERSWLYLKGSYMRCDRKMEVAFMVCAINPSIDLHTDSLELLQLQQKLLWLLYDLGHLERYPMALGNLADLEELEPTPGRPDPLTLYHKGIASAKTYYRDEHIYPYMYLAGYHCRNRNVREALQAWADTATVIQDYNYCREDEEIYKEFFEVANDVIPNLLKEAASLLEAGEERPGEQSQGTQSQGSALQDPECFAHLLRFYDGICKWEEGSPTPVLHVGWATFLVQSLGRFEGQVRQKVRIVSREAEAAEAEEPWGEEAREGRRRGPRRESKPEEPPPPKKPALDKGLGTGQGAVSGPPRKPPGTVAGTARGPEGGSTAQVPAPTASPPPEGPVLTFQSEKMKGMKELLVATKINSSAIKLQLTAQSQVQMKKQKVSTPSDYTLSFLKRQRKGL
Structure (SMILES),t1/2 [1],GI50 [2],GI50 [3],RatioGI50 (Bone marrow cell),pIC50 [4],Tmax (Mus musculus [5]),clearance [6],Vdss (Mus musculus [7]),Cmax (Mus musculus [8]),t1/2 (Mus musculus [9]),AUC (Mus musculus [10]),AUC (Mus musculus [11]),F (Mus musculus [12]),t1/2 (Mus musculus [13]),pKd (Menin)
Cc1c(CN2CCC(Nc3ncnc4sc(CC(F)(F)F)cc34)CC2)ccc2c1cc(C#N)n2CCO,23 min,5600 nM,440 nM,13,7.36,–,–,–,–,–,–,–,–,–,–
CO[C@H](CO)Cn1c(C#N)cc2cc(CN3CCC(Nc4ncnc5sc(CC(F)(F)F)cc45)CC3)ccc21,5.2 min,6900 nM,660 nM,11,7.43,–,–,–,–,–,–,–,–,–,–
N#Cc1cc2cc(CN3CCC(Nc4ncnc5sc(CC(F)(F)F)cc45)CC3)ccc2n1C[C@@H](O)CO,48 min,> 40000 nM,1700 nM,>24,7.34,–,–,–,–,–,–,–,–,–,–
N#Cc1cc2cc(CN3CCC(Nc4ncnc5sc(CC(F)(F)F)cc45)CC3)ccc2n1Cc1cn[nH]c1,8.3 min,6900 nM,260 nM,27,7.64,–,–,–,–,–,–,–,–,–,–
N#Cc1cc2cc(CN3CCC(Nc4ncnc5sc(CC(F)(F)F)cc45)CC3)ccc2n1Cc1c[nH]nn1,11 min,10000 nM,330 nM,30,7.57,–,–,–,–,–,–,–,–,–,–
COc1cc2c(cc(C#N)n2Cc2c[nH]nn2)c(C)c1CN1CCC(Nc2ncnc3sc(CC(F)(F)F)cc23)CC1,32 min,9000 nM,410 nM,22,7.80,–,–,–,–,–,–,–,–,–,–
Cc1c(CN2CCC(Nc3ncnc4sc(CC(F)(F)F)cc34)CC2)c(O)cc2c1cc(C#N)n2Cc1cn[nH]c1,25 min,13000 nM,270 nM,48,7.74,–,–,–,–,–,–,–,–,–,–
Cc1c(CN2CCC(Nc3ncnc4sc(CC(F)(F)F)cc34)CC2)ccc2c1cc(C#N)n2Cc1c[nH]nn1,59 min,8000 nM,250 nM,32,7.64,–,–,–,–,–,–,–,–,–,–
Cc1c(CN2CCC(Nc3ncnc4sc(CC(F)(F)F)cc34)CC2)c(O)cc2c1cc(C#N)n2Cc1c[nH]nn1,25 min,10000 nM,420 nM,24,7.77,–,–,–,–,–,–,–,–,–,–
COc1cc2[nH]c(C#N)cc2c(C)c1CN1CCC(Nc2ncnc3sc(CC(F)(F)F)cc23)CC1,39 min,11000 nM,100 nM,110,7.40,30 min,26.6 mL/min/kg,3.698 L/kg,2113 ng/mL,120 min,8717 ng·h/mL,9397 ng·h/mL,46%,108 min,–
CO[C@@H](CO)Cn1c(C#N)cc2cc(CN3CCC(Nc4ncnc5sc(CC(F)(F)F)cc45)CC3)ccc21,< 3 min,9700 nM,360 nM,27,7.40,–,–,–,–,–,–,–,–,–,–
Cc1c(CN2CCC(Nc3ncnc4sc(CC(F)(F)F)cc34)CC2)ccc2c1cc(C#N)n2CC(N)=O,59 min,> 25000 nM,470 nM,>53,7.57,–,–,–,–,–,–,–,–,–,–
N#Cc1cc2cc(CN3CCC(Nc4ncnc5sc(CC(F)(F)F)cc45)CC3)ccc2[nH]1,6.8 min,3000 nM,550 nM,5.5,7.51,60 min,38.1 mL/min/kg,6.516 L/kg,1516 ng/mL,186 min,7509 ng·h/mL,6576 ng·h/mL,57%,186 min,7.63
N#Cc1[nH]c2ccc(CN3CCC(Nc4ncnc5sc(CC(F)(F)F)cc45)CC3)cc2c1N,27 min,–,5200 nM,–,6.91,–,–,–,–,–,–,–,–,–,–
N#Cc1cc2cc(CN3CCC(Nc4ncnc5sc(CC(F)(F)F)cc45)CC3)ccc2n1CC(O)CO (racemic),> 60 min,> 12000 nM,3400 nM,>3.5,7.43,–,–,–,–,–,–,–,–,–,–
CC(C)OC(CO)Cn1c(C#N)cc2cc(CN3CCC(Nc4ncnc5sc(CC(F)(F)F)cc45)CC3)ccc21 (stereo unspecified),< 3 min,3500 nM,180 nM,19,7.64,–,–,–,–,–,–,–,–,–,–
N#Cc1cc2c(Cl)c(CN3CCC(Nc4ncnc5sc(CC(F)(F)F)cc45)CC3)ccc2[nH]1,28 min,11000 nM,1100 nM,10,7.66,–,–,–,–,–,–,–,–,–,–

Structure (SMILES),t1/2 [1],GI50 [2],GI50 [3],RatioGI50 (Bone marrow cell),pIC50 [4],Tmax (Mus musculus [5]),clearance [6],Vdss (Mus musculus [7]),Cmax (Mus musculus [8]),t1/2 (Mus musculus [9]),AUC (Mus musculus [10]),AUC (Mus musculus [11]),F (Mus musculus [12]),t1/2 (Mus musculus [13]),pKd (Menin)
Cc1c(CN2CCC(Nc3ncnc4sc(CC(F)(F)F)cc34)CC2)c(O)cc2c1cc(C#N)n2CCO,11 min,10000 nM,400 nM,25,7.57,–,–,–,–,–,–,–,–,–,–
N#Cc1cc2cc(CN3CCC(Nc4ncnc5sc(CC(F)(F)F)cc45)CC3)c(O)cc2[nH]1,6.6 min,> 10000 nM,180 nM,>56,7.70,–,–,–,–,–,–,–,–,–,–
COCC(O)Cn1c(C#N)cc2cc(CN3CCC(Nc4ncnc5sc(CC(F)(F)F)cc45)CC3)ccc21 (stereo unspecified),< 3 min,–,2100 nM,–,7.00,–,–,–,–,–,–,–,–,–,–
N#Cc1[nH]c2ccc(CN3CCC(Nc4ncnc5sc(CC(F)(F)F)cc45)CC3)cc2c1F,5.7 min,–,1700 nM,–,7.02,–,–,–,–,–,–,–,–,–,–
Cc1c(CN2CCC(Nc3ncnc4sc(CC(F)(F)F)cc34)CC2)c(O)cc2[nH]c(C#N)cc12,56 min,12000 nM,220 nM,55,7.57,120 min,44.1 mL/min/kg,4.454 L/kg,649 ng/mL,240 min,3846 ng·h/mL,5666 ng·h/mL,34%,102 min,–
COc1cc2c(cc(C#N)n2CC(N)=O)c(C)c1CN1CCC(Nc2ncnc3sc(CC(F)(F)F)cc23)CC1,> 60 min,> 25000 nM,420 nM,>60,7.43,–,–,–,–,–,–,–,–,–,–
COc1cc2[nH]c(C#N)cc2cc1CN1CCC(Nc2ncnc3sc(CC(F)(F)F)cc23)CC1,3.7 min,16000 nM,340 nM,47,7.66,–,–,–,–,–,–,–,–,–,–
COc1cc2c(cc(C#N)n2CCO)c(C)c1CN1CCC(Nc2ncnc3sc(CC(F)(F)F)cc23)CC1,7.8 min,15000 nM,360 nM,69,7.80,–,–,–,–,–,–,–,–,–,–
N#Cc1cc2cc(CN3CCC(Nc4ncnc5sc(CC(F)(F)F)cc45)CC3)ccc2n1CCO,18 min,6200 nM,1100 nM,5.6,7.46,–,–,–,–,–,–,–,–,–,–
CCOc1cc2[nH]c(C#N)cc2cc1CN1CCC(Nc2ncnc3sc(CC(F)(F)F)cc23)CC1,11 min,5300 nM,450 nM,12,7.33,–,–,–,–,–,–,–,–,–,–
Cc1c(C#N)[nH]c2ccc(CN3CCC(Nc4ncnc5sc(CC(F)(F)F)cc45)CC3)cc12,4.8 min,–,2600 nM,–,6.95,–,–,–,–,–,–,–,–,–,–
N#Cc1cc2cc(CN3CCC(Nc4ncnc5sc(CC(F)(F)F)cc45)CC3)ccc2n1C[C@H](O)CO,> 60 min,–,3800 nM,–,7.38,–,–,–,–,–,–,–,–,–,–
N#Cc1cc2cc(CN3CCC(Nc4ncnc5sc(CC(F)(F)F)cc45)CC3)c(F)cc2[nH]1,9 min,> 12000 nM,3000 nM,>4,6.96,–,–,–,–,–,–,–,–,–,–
Cc1c(CN2CCC(Nc3ncnc4sc(CC(F)(F)F)cc34)CC2)ccc2[nH]c(C#N)cc12,–,5600 nM,200 nM,–,–,–,–,–,–,–,–,–,–,–,–
COc1cc2c(cc1CN1CCC(Nc3ncnc4sc(CC(F)(F)F)cc34)CC1)cc(C#N)n2Cc1cn[nH]c1,35 min,6700 nM,290 nM,23,7.62,–,–,–,–,–,–,–,–,–,–
CC(C(N)=O)n1c(C#N)cc2cc(CN3CCC(Nc4ncnc5sc(CC(F)(F)F)cc45)CC3)ccc21 (stereo unspecified),–,–,–,–,6.61,–,–,–,–,–,–,–,–,–,–

# Source: ChEMBL document CHEMBL3779881, “Property Focused Structure-Based Optimization of Small Molecule Inhibitors of the Protein-Protein Interaction between Menin and Mixed Lineage Leukemia (MLL)” (J Med Chem, 2016)
